Source: ChEMBL document CHEMBL1147582, “Approaches towards the stabilization of hemiaminal function at ornithine unit of mulundocandin” (2004)

Legend:
Format in all cases: functional
[1] = system: Aspergillus fumigatus; assay: Antifungal activity against Aspergillus fumigatus at a concentration of 2 mg/mL in MeOH; Zone: hazy diffused
Outline: (§1)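 Standard agar-well diffusion on Sabouraud agar bioassay plates, seeded with C. albicans strain IV or A. fumigatus strain AF-1. Read-out is the inhibition zone produced around the well. Zone appearance is scored as hazy, very hazy, hazy diffused or very hazy diffused, and judged against the zone of the parent mulundocandin.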

[2] = system: Aspergillus fumigatus; assay: Antifungal activity against Aspergillus fumigatus at a concentration of 5 mg/mL in MeOH; Zone: hazy diffused; outline: as §1
[3] = system: Candida albicans; assay: Antifungal activity against Candida albicans at a concentration of 5 mg/mL in MeOH; outline: as §1
[4] = system: Candida albicans; assay: Antifungal activity against Candida albicans at an intraperitoneal dose of 20 mg/kg twice a day for 6 days in mice in experiment 1
Outline: (§2)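 Swiss mice infected with C. albicans; compounds given intraperitoneally at 20 mg/kg, ×6, b.i.d. Kidneys homogenized and colony-forming units counted per gram of kidney (approximate). Untreated infected control group included; fluconazole at the same dose used as standard.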

[5] = system: Candida albicans; assay: Antifungal activity against Candida albicans at an intraperitoneal dose of 20 mg/kg twice a day for 6 days in mice in experiment 2; outline: as §2
[6] = system: Candida albicans; assay: Antifungal activity against Candida albicans at an intraperitoneal dose of 20 mg/kg twice a day for 6 days in mice
Outline: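 Swiss mice were infected with C. albicans and treated intraperitoneally at 20 mg/kg ×6, b.i.d. Kidneys were homogenized and the approximate CFU per gm kidney was counted. Comparator groups were the parent compound, fluconazole and untreated infected controls.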

[7] = system: Candida albicans; assay: Antifungal activity against Candida albicans at a concentration of 1 mg/mL in MeOH; Zone: hazy; outline: as §1
[8] = system: Aspergillus fumigatus; assay: Antifungal activity against Aspergillus fumigatus at a concentration of 1 mg/mL in MeOH; Zone: hazy; outline: as §1
[9] = system: Aspergillus fumigatus; assay: Antifungal activity against Aspergillus fumigatus at a concentration of 2 mg/mL in MeOH; Zone: very hazy diffused; outline: as §1
[10] = system: Aspergillus fumigatus; assay: Antifungal activity against Aspergillus fumigatus at a concentration of 1.1 mg/mL in MeOH; Zone: hazy diffused; outline: as §1
[11] = system: Candida albicans; assay: Antifungal activity against Candida albicans at a concentration of 1.1 mg/mL in MeOH; outline: as §1
[12] = system: Candida albicans; assay: Antifungal activity against Candida albicans at a concentration of 0.1 mg/mL in MeOH; outline: as §1
[13] = system: Candida albicans; assay: Antifungal activity against Candida albicans at a concentration of 1 mg/mL in MeOH; outline: as §1
[14] = system: Aspergillus fumigatus; assay: Antifungal activity against Aspergillus fumigatus at a concentration of 2 mg/mL in MeOH; Zone: hazy; outline: as §1
[15] = system: Aspergillus fumigatus; assay: Antifungal activity against Aspergillus fumigatus at a concentration of 5 mg/mL in MeOH; Zone: hazy; outline: as §1
[16] = system: Aspergillus fumigatus; assay: Antifungal activity against Aspergillus fumigatus at a concentration of 5 mg/mL in MeOH; Zone: very hazy diffused; outline: as §1
[17] = system: Candida albicans; assay: Antifungal activity against Candida albicans at a concentration of 2 mg/mL in MeOH; Zone: hazy; outline: as §1
[18] = system: Aspergillus fumigatus; assay: Antifungal activity against Aspergillus fumigatus at a concentration of 2 mg/mL in MeOH; Zone: diffused; outline: as §1
[19] = system: Aspergillus fumigatus; assay: Antifungal activity against Aspergillus fumigatus at a concentration of 2 mg/mL in MeOH; Zone: very hazy; outline: as §1

| Compound | Zone size [1] | Zone size [2] | Zone size [3] | Zone size [13] | also measured |
| --- | --- | --- | --- | --- | --- |
| CCC(C)CCCCCCCCCCC(=O)N[C@@H]1C[C@@H](O)[C@H](OCc2ccccc2)NC(=O)[C@@H]2[C@@H](O)[C@@H](C)CN2C(=O)C(CO)NC(=O)C([C@@H](O)Cc2ccc(O)cc2)NC(=O)[C@@H]2C[C@@H](O)CN2C(=O)C(C(C)O)NC1=O (some centres undefined) | 15 mm | 18 mm | 17 mm | – | – |
| OC(Cn1cncn1)(Cn1cncn1)c1ccc(F)cc1F [FLUCONAZOLE] | – | – | – | – | Approximate colony formation unit [4]: 380000 (g kidney)-1; Approximate colony formation unit [5]: 10000 (g kidney)-1 |
| CCC(C)CCCCCCCCCCC(=O)N[C@@H]1C[C@@H](O)CNC(=O)[C@@H]2[C@@H](O)[C@@H](C)CN2C(=O)[C@H](CO)NC(=O)[C@H]([C@@H](O)Cc2ccc(O)cc2)NC(=O)[C@@H]2C[C@@H](O)CN2C(=O)[C@H]([C@@H](C)O)NC1=O (some centres undefined) | 30 mm | 35 mm | 38 mm | – | Approximate colony formation unit [6]: 7700000 (g kidney)-1; Zone size [7]: 24 mm; Zone size [8]: 25 mm |
| CCC(C)CCCCCCCCCCC(=O)N[C@@H]1C[C@@H](O)[C@H](O)NC(=O)[C@@H]2[C@@H](O)[C@@H](C)CN2C(=O)[C@H](CO)NC(=O)[C@H]([C@@H](O)[C@H](O)c2ccc(O)cc2)NC(=O)[C@@H]2C[C@@H](O)CN2C(=O)[C@H]([C@@H](C)O)NC1=O (some centres undefined) | – | – | – | – | Approximate colony formation unit [4]: 150000000 (g kidney)-1; Zone size [9]: 35 mm; Approximate colony formation unit [5]: 12500000 (g kidney)-1; Zone size [10]: 29 mm; Zone size [11]: 29 mm; Zone size [12]: 24 mm |
| CCC(C)CCCCCCCCCCC(=O)N[C@@H]1C[C@@H](O)C(c2ccc(OC)c(OC)c2)NC(=O)[C@@H]2[C@@H](O)[C@@H](C)CN2C(=O)C(CO)NC(=O)C([C@@H](O)[C@H](O)c2ccc(O)cc2)NC(=O)[C@@H]2C[C@@H](O)CN2C(=O)C(C(C)O)NC1=O (some centres undefined) | 30 mm | 32 mm | 29 mm | 24 mm | – |
| CCC(C)CCCCCCCCCCC(=O)N[C@@H]1C[C@H](O)C(C#N)NC(=O)[C@@H]2[C@@H](O)[C@@H](C)CN2C(=O)[C@H](CO)NC(=O)[C@H]([C@@H](O)[C@H](O)c2ccc(O)cc2)NC(=O)[C@@H]2C[C@@H](O)CN2C(=O)[C@H]([C@@H](C)O)NC1=O (some centres undefined) | 20 mm | 27 mm | 25 mm | 19 mm | – |
| CCC(C)CCCCCCCCCCC(=O)N[C@@H]1C[C@@H](O)C(O)NC(=O)[C@@H]2[C@@H](O)[C@@H](C)CN2C(=O)[C@H](CO)NC(=O)[C@H]([C@@H](O)Cc2ccc(O)cc2)NC(=O)[C@@H]2C[C@@H](O)CN2C(=O)[C@H]([C@@H](C)O)NC1=O (some centres undefined) | 30 mm | – | – | 30 mm | Approximate colony formation unit [6]: 180000000 (g kidney)-1 |
| CCC(C)CCCCCCCCCCC(=O)N[C@@H]1C[C@@H](O)CNC(=O)[C@@H]2[C@@H](O)[C@@H](C)CN2C(=O)[C@H](CO)NC(=O)[C@H]([C@@H](O)C(O)c2ccc(O)cc2)NC(=O)[C@@H]2C[C@@H](O)CN2C(=O)[C@H]([C@@H](C)O)NC1=O (some centres undefined) | 23 mm | 25 mm | 29 mm | 25 mm | – |
| CCC(C)CCCCCCCCCCC(=O)N[C@@H]1C[C@@H](O)C(OCc2ccccc2)NC(=O)[C@@H]2[C@@H](O)[C@@H](C)CN2C(=O)C(CO)NC(=O)C([C@@H](O)[C@H](O)c2ccc(O)cc2)NC(=O)[C@@H]2C[C@@H](O)CN2C(=O)C(C(C)O)NC1=O (some centres undefined) | – | – | 16 mm | – | Zone size [14]: 24 mm; Zone size [15]: 26 mm |
| CCC(C)CCCCCCCCCCC(=O)N[C@@H]1C[C@@H](O)C(CN)NC(=O)[C@@H]2[C@@H](O)[C@@H](C)CN2C(=O)C(CO)NC(=O)C([C@@H](O)[C@H](O)c2ccc(O)cc2)NC(=O)[C@@H]2C[C@@H](O)CN2C(=O)C(C(C)O)NC1=O (some centres undefined) | 23 mm | 25 mm | 25 mm | 22 mm | – |
| CCC(C)CCCCCCCCCCC(=O)N[C@@H]1C[C@@H](O)C(OC)NC(=O)[C@@H]2[C@@H](O)[C@@H](C)CN2C(=O)C(CO)NC(=O)C([C@@H](O)[C@H](O)c2ccc(O)cc2)NC(=O)[C@@H]2C[C@@H](O)CN2C(=O)C(C(C)O)NC1=O (some centres undefined) | – | – | 27 mm | 25 mm | Zone size [16]: 35 mm; Zone size [17]: 26 mm; Zone size [18]: 37 mm; Zone size [14]: 24 mm |
| CCC(C)CCCCCCCCCCC(=O)N[C@@H]1C[C@@H](O)C(S(=O)(=O)CC(=O)OC)NC(=O)[C@@H]2[C@@H](O)[C@@H](C)CN2C(=O)C(CO)NC(=O)C([C@@H](O)[C@H](O)c2ccc(O)cc2)NC(=O)[C@@H]2C[C@@H](O)CN2C(=O)C(C(C)O)NC1=O (some centres undefined) | – | 29 mm | 26 mm | 20 mm | Zone size [19]: 24 mm |
